Test results from ChEMBL document CHEMBL4385626, “SAR optimization studies on modified salicylamides as a potential treatment for acute myeloid leukemia through inhibition of the CREB pathway” (Bioorg Med Chem Lett, 2019).
Active and inactive are the calls of the source. The rule behind the calls is not given here.

Tests used:
[1] = MRT (0 to infinity) in NSG mouse at 2 mg/kg, iv measured after 7 to 150 mins by LC/MS/MS analysis; format: ADME, organism-based; conditions: in vivo
Procedure, shortened: (§1)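 Single IV dose of 2 mg/kg to NSG mice (NOD.Cg-Prkdc scid Il2rg tm1Wjl/SzJ), vehicle DMSO/Kolliphor EL/water (3/5/82). Compound levels measured in plasma at various times after injection. PK parameters derived from the plasma time-concentration profiles.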

[2] = tested on: NALM-6; assay: Cytotoxicity against human NALM6 cells incubated for 3 days by CellTiter-Glo luminescent assay; format: functional, cell-based; conditions: NALM-6, 72 h
Procedure, shortened: (§2)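 CellTiter-Glo viability read-out on leukemia cell lines. IC50 reported as the average of triplicates.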

[3] = Elimination half life in NSG mouse at 2 mg/kg, iv measured after 7 to 150 mins by LC/MS/MS analysis; format: ADME, organism-based; conditions: in vivo, read-out: beta t1/2 (converted); procedure, shortened: as §1
[4] = AUC (0 to t) in NSG mouse at 2 mg/kg, iv measured after 7 to 150 mins by LC/MS/MS analysis; format: ADME, organism-based; conditions: in vivo; procedure, shortened: as §1
[5] = tested on: Bone marrow cell; assay: Cytotoxicity against human bone marrow cells incubated for 3 days by CellTiter-Glo luminescent assay; format: cell-based; conditions: 72 h
[6] = tested on: HL-60; assay: Cytotoxicity against human HL60 cells incubated for 3 days by CellTiter-Glo luminescent assay; format: functional, cell-based; conditions: HL-60, 72 h; procedure, shortened: as §2
[7] = tested on: KG-1; assay: Cytotoxicity against human KG1 cells incubated for 3 days by CellTiter-Glo luminescent assay; format: functional, cell-based; conditions: KG-1, 72 h; procedure, shortened: as §2
[8] = organism: Homo sapiens; assay: Inhibition of CREB in human HL60 cells assessed as downregulation of POLD2 gene expression at 1 uM incubated for 1 day by RT-qPCR analysis; format: cell-based
Procedure, shortened: (§3)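 HL60 cells given 1 μM compound for 1 d. RFC3 and POLD2 mRNA measured by RT-qPCR and normalized to 7SL lncRNA. Results given as mean of three independent experiments ± SEM.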

[9] = Metabolic stability in mouse liver microsomes assessed as half life in presence of NADPH by LC-MS/MS analysis; format: ADME, Microsome
[10] = Metabolic stability in human liver microsomes assessed as half life in presence of NADPH by LC-MS/MS analysis; format: ADME, Microsome
[11] = tested on: Jurkat; assay: Cytotoxicity against human Jurkat cells incubated for 3 days by CellTiter-Glo luminescent assay; format: functional, cell-based; conditions: 72 h; procedure, shortened: as §2
[12] = tested on: HL-60; assay: Induction of cell cycle arrest in human HL60 cells assessed as cyclin B expression in G2 phase by measuring as fluorescence intensity level at 1 uM incubated for 1 day by flow cytometric analysis (reference value: 1196.33 +/- 40.48); format: functional
[13] = AUC (0 to infinity) in NSG mouse at 2 mg/kg, iv measured after 7 to 150 mins by LC/MS/MS analysis; format: ADME, organism-based; parameters: dose 2 mg/kg, time infinity, route intravenous; conditions: in vivo; procedure, shortened: as §1
[14] = tested on: HL-60; assay: Induction of apoptosis in human HL60 cells assessed as early apoptotic cells at 1 uM incubated for 1 day by AnnexinV/DAPI double staining based flow cytometric analysis (reference value: 3.2 +/- 0.1%); format: functional
[15] = Volume of distribution at steady state in NSG mouse at 2 mg/kg, iv measured after 7 to 150 mins by LC/MS/MS analysis; format: ADME, organism-based; conditions: in vivo; procedure, shortened: as §1
[16] = Apparent volume of distribution in NSG mouse at 2 mg/kg, iv measured after 7 to 150 mins by LC/MS/MS analysis; format: ADME, organism-based; conditions: in vivo; procedure, shortened: as §1
[17] = organism: Homo sapiens; assay: Inhibition of CREB in human HL60 cells assessed as downregulation of RFC3 gene expression at 1 uM incubated for 1 day by RT-qPCR analysis; format: cell-based; procedure, shortened: as §3
[18] = tested on: HL-60; assay: Induction of apoptosis in human HL60 cells assessed as PARP cleavage level at 1 uM incubated for 1 day by DAPI staining based flow cytometric analysis (reference value: 1.2 +/- 0.1%); format: functional
[19] = tested on: HL-60; assay: Induction of cell cycle arrest in human HL60 cells assessed as S phase at 1 uM incubated for 1 day by DAPI staining based flow cytometric analysis (reference value: 27.5 +/- 0.57%); format: functional
[20] = tested on: HL-60; assay: Induction of apoptosis in human HL60 cells assessed as late apoptotic cells at 1 uM incubated for 1 day by AnnexinV/DAPI double staining based flow cytometric analysis (reference value: 1.2 +/- 0.03%); format: functional
[21] = Clearance in NSG mouse at 2 mg/kg, iv measured after 7 to 150 mins by LC/MS/MS analysis; format: ADME, organism-based; conditions: in vivo; procedure, shortened: as §1
[22] = Plasma concentration in NSG mouse at 2 mg/kg, iv measured after 7 to 150 mins by LC/MS/MS analysis; format: ADME, organism-based; conditions: in vivo; procedure, shortened: as §1
[23] = organism: Homo sapiens; assay: Inhibition of CBP KIX domain (unknown origin) binding to BODIPY-labeled phosphorylated CREB KID domain (unknown origin) interaction pre-incubated for 30 mins by fluorescence polarization assay
Procedure, shortened: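 Fluorescence polarization with BODIPY-labeled phosphorylated CREB KID domain and the CBP KIX domain. Polarization reports the degree of KIX-KID binding.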

[24] = Inhibition of KIX-RLucC fused CBP (unknown origin) binding to KID-RLucN fused CREB (unknown origin) transfected in human HEK293 cells preincubated with compound 30 mins before forskolin addition and measured after 90 mins in presence of coelenterazine by split Renilla luciferase complementation assay
[25] = tested on: HL-60; assay: Induction of cell cycle arrest in human HL60 cells assessed as accumulation at G1 phase at 1 uM incubated for 1 day by DAPI staining based flow cytometric analysis (reference value: 48.37 +/- 0.15%); format: functional
[26] = tested on: HL-60; assay: Induction of cell cycle arrest in human HL60 cells assessed as G2 phase at 1 uM incubated for 1 day by DAPI staining based flow cytometric analysis (reference value: 21.4 +/- 0.42%); format: functional
[27] = tested on: HL-60; assay: Induction of cell cycle arrest in human HL60 cells assessed as M phase at 1 uM incubated for 1 day by DAPI staining based flow cytometric analysis (reference value: 2.64 +/- 0.06%); format: functional

MRT inf [1] | half-life [3] | AUC(0-t) [4] | half-life [9] | half-life [10] | AUC(0-inf) [13] | Vdss [15] | Vz [16] | CL [21] | Compound | IC50 [2] | IC50 [5] | IC50 [6] | IC50 [7] | inhibition [8] | IC50 [11] | Activity [14] | inhibition [17] | Activity [18] | Activity [19] | Activity [20] | also measured
0.458 h | 1.39 h | 4070 ng·h/mL | 2.61 h | 2.07 h | 4090 ng·h/mL | 0.00022 mg/ng/mL | 0.00098 mg/ng/mL | 0.00049 mg/ng/mL/h | N#Cc1ccc(NC(=O)c2ccc3cccnc3c2O)cc1 | 0.13 µM | 3.07 µM | 0.37 µM | 2.32 µM | inactive | 0.18 µM | 6.3% | inactive | 17.3% | 33.7% | 3% | FI [12]: 875.33
1.02 h | 2.05 h | 2250 ng·h/mL | 2.65 h | 2.65 h | 2330 ng·h/mL | 0.00087 mg/ng/mL | 0.003 mg/ng/mL | 0.00086 mg/ng/mL/h | O=C(Nc1cc(C(F)(F)F)cc(C(F)(F)F)c1)c1cc(Br)c(-c2ccccc2)cc1O | 0.84 µM | > 10 µM | 0.43 µM | 0.3 µM | Active | 0.68 µM | 8.8% | Active | 58.1% | 14.27% | 30.9% | Cp [22]: 19 ng/mL; inhibition [23]: Active; IC50 [24]: 1.55 µM; Activity [25]: 69.77%; Activity [26]: 14.37%; Activity [27]: 1.23%
0.404 h | 0.56 h | 536 ng·h/mL | 0.11 h | 0.35 h | 536 ng·h/mL | 0.0015 mg/ng/mL | 0.0025 mg/ng/mL |  | O=C(Nc1ccc([N+](=O)[O-])cc1Cl)c1cc(Cl)ccc1O [NICLOSAMIDE] | 0.62 µM | > 10 µM | 0.3 µM | 0.36 µM |  | 0.4 µM |  |  |  |  |  | Cp [22]: 0.12 ng/mL; IC50 [24]: 1.53 µM
